The text below walks through data of ChEMBL document CHEMBL2057153, “Bisdionin C-a rationally designed, submicromolar inhibitor of family 18 chitinases” (ACS Med Chem Lett, 2011).

By IC50 is commonly meant the concentration that inhibits the measured activity by half. Read a low IC50 as inhibition by little substance.

For assay [1], the target named is Endochitinase B1 (Aspergillus fumigatus, UniProt Q873X9). Description: Inhibition of Aspergillus fumigatus ChitinaseB1 expressed in Escherichia coli using 4-methyumbelliferyl-beta-B-N,N'-diacetylchitobiose after 10 mins. In a few lines: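 Recombinant AfChiB1, expressed and purified as reported earlier, assayed with fluorogenic 4MU-GlcNAc2 substrate. IC50 obtained from triplicate measurements at each inhibitor concentration.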

Assay [2] has as its target Acidic mammalian chitinase (Mus musculus, UniProt Q91XA9). Description: Inhibition of AMCase in BALB/c mouse lung homogenate using 4-methyumbelliferyl-beta-B-N,N'-diacetylchitobiose after 10 mins. The procedure, abridged: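 AMCase activity taken from lung homogenate of female BALB/C mice; 100 mg lung lobe tissue homogenized in HBSS. Substrate 4MU-GlcNAc2, fluorogenic 4-methylumbelliferone release. IC50 from triplicate measurements at each inhibitor concentration.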

The nature of assay [3]: Inhibition of human chitotriosidase using 4-methyumbelliferyl-beta-B-N,N'-triacetylchitotriose as substrate after 10 mins. The procedure, abridged: (§1)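 Enzymes (AfChiA1; human chitotriosidase) expressed and purified as reported earlier, assayed with fluorogenic 4MU-GlcNAc3 substrate. IC50 from triplicate measurements at each inhibitor concentration.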
For assay [4], the target named is T1, Endochitinase A1 (Aspergillus fumigatus, UniProt Q873Y0).
T1 sequence (Q873Y0 whole entry): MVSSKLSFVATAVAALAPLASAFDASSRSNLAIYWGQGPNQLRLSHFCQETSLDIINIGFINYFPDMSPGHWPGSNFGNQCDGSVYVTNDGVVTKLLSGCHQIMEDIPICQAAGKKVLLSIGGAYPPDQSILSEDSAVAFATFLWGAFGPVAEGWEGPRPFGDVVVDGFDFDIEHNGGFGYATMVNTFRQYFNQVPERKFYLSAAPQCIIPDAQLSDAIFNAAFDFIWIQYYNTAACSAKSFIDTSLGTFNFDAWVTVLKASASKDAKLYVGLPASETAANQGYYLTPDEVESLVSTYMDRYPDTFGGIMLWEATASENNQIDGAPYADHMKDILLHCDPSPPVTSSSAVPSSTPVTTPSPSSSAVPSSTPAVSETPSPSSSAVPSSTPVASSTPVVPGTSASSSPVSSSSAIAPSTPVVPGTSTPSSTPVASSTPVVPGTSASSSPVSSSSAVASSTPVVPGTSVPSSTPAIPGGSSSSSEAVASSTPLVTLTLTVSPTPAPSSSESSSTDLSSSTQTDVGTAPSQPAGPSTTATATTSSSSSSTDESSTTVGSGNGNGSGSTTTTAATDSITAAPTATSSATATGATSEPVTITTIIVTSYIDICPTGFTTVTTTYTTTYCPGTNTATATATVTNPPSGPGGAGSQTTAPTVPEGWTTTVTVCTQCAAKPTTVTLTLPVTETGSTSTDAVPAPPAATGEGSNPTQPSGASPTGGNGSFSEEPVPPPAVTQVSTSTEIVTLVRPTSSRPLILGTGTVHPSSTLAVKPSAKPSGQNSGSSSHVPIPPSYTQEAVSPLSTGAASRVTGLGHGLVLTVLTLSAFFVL
Description: Inhibition of Aspergillus fumigatus chitinaseA1 using 4-methyumbelliferyl-beta-B-N,N'-triacetylchitotriose as substrate after 10 mins. In a few lines:
as §1

Acidic mammalian chitinase, sequence (Q91XA9 whole entry): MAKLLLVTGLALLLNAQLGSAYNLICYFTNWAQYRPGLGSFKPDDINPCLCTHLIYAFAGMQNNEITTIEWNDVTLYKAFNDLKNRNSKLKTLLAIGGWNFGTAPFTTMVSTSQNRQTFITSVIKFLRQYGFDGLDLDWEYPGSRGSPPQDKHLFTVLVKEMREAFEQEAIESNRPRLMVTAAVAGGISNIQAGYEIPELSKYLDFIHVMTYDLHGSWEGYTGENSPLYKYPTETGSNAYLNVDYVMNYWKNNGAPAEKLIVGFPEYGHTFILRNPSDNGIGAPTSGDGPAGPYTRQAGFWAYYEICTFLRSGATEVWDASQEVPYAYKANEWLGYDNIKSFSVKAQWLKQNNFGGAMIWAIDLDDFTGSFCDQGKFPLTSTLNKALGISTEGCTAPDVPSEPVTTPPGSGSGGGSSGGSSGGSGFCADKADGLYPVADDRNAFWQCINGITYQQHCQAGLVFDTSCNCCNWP

Turning to `Cn1cnc2c1c(=O)n(CCn1c(=O)c3c(ncn3C)n(C)c1=O)c(=O)n2C` [BISDIONIN B], the IC50 is 4.8 µM in assay [1], 90 µM in assay [2], 110 µM in assay [3] and > 1000 µM in assay [4].

For the compound `Cn1cnc2c1c(=O)n(CCCn1c(=O)c3c(ncn3C)n(C)c1=O)c(=O)n2C` [BISDIONIN C], the half-maximal inhibitory concentration (IC50) is 0.2 µM in assay [1], 3.4 µM in assay [2], 8.3 µM in assay [3] and > 1000 µM in assay [4].

As to `Cn1cnc2c1c(=O)n(CCCCCn1c(=O)c3c(ncn3C)n(C)c1=O)c(=O)n2C` [BISDIONIN E], the IC50 in assay [1] turned out to be 5.7 µM; in assay [3], 260 µM; in assay [4], 820 µM.

Turning to `Cn1cnc2c1c(=O)n(CCCCn1c(=O)c3c(ncn3C)n(C)c1=O)c(=O)n2C` [BISDIONIN D], the IC50 in assay [1] was 9 µM; in assay [3] it was 91 µM; in assay [4] it was > 1000 µM.
